Converted amounts (≈) assume the structure as drawn.
Test system: Dickeya chrysanthemi
Assay: Antibacterial activity against Erwinia chrysanthemi ITCC B-40 assessed as as growth inhibition at 100 ug/disk after 24 hr by disk diffusion method
Assay type: functional
Conditions: ITCC B-40, 24 h, read-out: DIZ
How it was run: (§1)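 Disk diffusion on nutrient agar. Strains kept on NA slants at 37 °C and subcultured in nutrient broth before testing. A log-phase culture was spread on solidified medium, and sterile disks were loaded with compound from DMSO stock. DMSO served as control, with commercial antibiotics for reference. Plates ran 24 h at 37 °C, and inhibition zones (mm) were read in quadruplicate.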

Point of comparison: `CCOC(=O)C1C(=O)C=C(c2ccc(F)cc2)CC1c1cccc([N+](=O)[O-])c1` (stereo not given), zone of inhibition at 100 µg/disc 10 mm. Against it:
- CCOC(=O)C1C(=O)C=C(c2ccccc2)CC1c1ccc(OC)c(OC)c1 (stereo not given) — lower, 0 mm
- CCOC(=O)C1C(=O)C=C(c2ccccc2)CC1c1ccccc1 (stereo not given) — lower, 0 mm
- O=C(/C=C/c1ccccc1)c1ccccc1 [CHALCONE] — the same, 10 mm
- CCOC(=O)C1C(=O)C=C(c2ccccc2)CC1c1ccc(C)cc1 (stereo not given) — lower, 0 mm

Test system: Athelia rolfsii
Assay: Antifungal activity against Athelia rolfsii ITCC 6181 by food poisoning method
Assay type: functional
Conditions: Agroathelia rolfsii
How it was run: (§2)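 Poisoned food technique on PDA at several concentrations. A 5 mm mycelial plug from the growing edge of a 2-week-old colony was placed inoculum-side down at the plate centre. Plates incubated at 27 °C until control growth was nearly complete. Colony diameter measured, percent inhibition calculated against control, LC50 derived. Four replicates per treatment.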

Point of comparison: `CCOC(=O)C1C(=O)C=C(c2ccc(F)cc2)CC1c1cccc([N+](=O)[O-])c1` (stereo not given), LC50 285 µg/mL (≈ 743 µM). Against it:
- CCOC(=O)C1C(=O)C=C(c2ccccc2)CC1c1ccc(OC)c(OC)c1 (stereo not given) — within 1.5-fold, 323 µg/mL (≈ 849 µM)
- CCOC(=O)C1C(=O)C=C(c2ccccc2)CC1c1ccccc1 (stereo not given) — within 1.5-fold, 304 µg/mL (≈ 949 µM)
- O=C(/C=C/c1ccccc1)c1ccccc1 [CHALCONE] — 2.4-fold higher, 674 µg/mL (≈ 3240 µM)
- CCOC(=O)C1C(=O)C=C(c2ccccc2)CC1c1ccc(C)cc1 (stereo not given) — within 1.5-fold, 316 µg/mL (≈ 945 µM)

Test system: Bacillus thuringiensis
Assay: Antibacterial activity against Bacillus thuringiensis MTCC 6941 assessed as growth inhibition at 100 ug/disk after 24 hr by disk diffusion method
Assay type: functional
Conditions: MTCC 6941, 24 h, read-out: DIZ
How it was run: as §1

Point of comparison: `CCOC(=O)C1C(=O)C=C(c2ccc(F)cc2)CC1c1cccc([N+](=O)[O-])c1` (stereo not given), zone of inhibition at 100 µg/disc 0 mm. Against it:
- CCOC(=O)C1C(=O)C=C(c2ccccc2)CC1c1ccc(OC)c(OC)c1 (stereo not given) — the same, 0 mm
- CCOC(=O)C1C(=O)C=C(c2ccccc2)CC1c1ccccc1 (stereo not given) — the same, 0 mm
- O=C(/C=C/c1ccccc1)c1ccccc1 [CHALCONE] — the same, 0 mm
- CCOC(=O)C1C(=O)C=C(c2ccccc2)CC1c1ccc(C)cc1 (stereo not given) — the same, 0 mm

Test system: Staphylococcus aureus
Assay: Antibacterial activity against Staphylococcus aureus MTCC 3160 assessed as growth inhibition at 100 ug/disk after 24 hr by disk diffusion method
Assay type: functional
Conditions: MTCC 3160, 24 h, read-out: DIZ
How it was run: as §1

Point of comparison: `O=C(/C=C/c1ccccc1)c1ccccc1` [CHALCONE], zone of inhibition at 100 µg/disc 5 mm. Against it:
- CCOC(=O)C1C(=O)C=C(c2ccccc2)CC1c1ccc(OC)c(OC)c1 (stereo not given) — lower, 0 mm
- CCOC(=O)C1C(=O)C=C(c2ccc(F)cc2)CC1c1cccc([N+](=O)[O-])c1 (stereo not given) — lower, 0 mm
- CCOC(=O)C1C(=O)C=C(c2ccccc2)CC1c1ccccc1 (stereo not given) — lower, 0 mm
- CCOC(=O)C1C(=O)C=C(c2ccccc2)CC1c1ccc(C)cc1 (stereo not given) — lower, 0 mm

Test system: Bacillus pumilus
Assay: Antibacterial activity against Bacillus pumilus MTCC 2466 assessed as growth inhibition at 100 ug/disk after 24 hr by disk diffusion method
Assay type: functional
Conditions: MTCC 2466, 24 h, read-out: DIZ
How it was run: as §1

Point of comparison: `CCOC(=O)C1C(=O)C=C(c2ccccc2)CC1c1ccc(OC)c(OC)c1` (stereo not given), zone of inhibition at 100 µg/disc 0 mm. Against it:
- CCOC(=O)C1C(=O)C=C(c2ccc(F)cc2)CC1c1cccc([N+](=O)[O-])c1 (stereo not given) — the same, 0 mm
- CCOC(=O)C1C(=O)C=C(c2ccccc2)CC1c1ccccc1 (stereo not given) — the same, 0 mm
- O=C(/C=C/c1ccccc1)c1ccccc1 [CHALCONE] — the same, 0 mm
- CCOC(=O)C1C(=O)C=C(c2ccccc2)CC1c1ccc(C)cc1 (stereo not given) — the same, 0 mm

Test system: Rhizoctonia solani
Assay: Antifungal activity against Rhizoctonia solani ITCC 5563 by food poisoning method
Assay type: functional
Conditions: not given
How it was run: as §2

Point of comparison: `CCOC(=O)C1C(=O)C=C(c2ccccc2)CC1c1ccc(OC)c(OC)c1` (stereo not given), LC50 198 µg/mL (≈ 520 µM). Against it:
- CCOC(=O)C1C(=O)C=C(c2ccc(F)cc2)CC1c1cccc([N+](=O)[O-])c1 (stereo not given) — within 1.5-fold, 157 µg/mL (≈ 410 µM)
- CCOC(=O)C1C(=O)C=C(c2ccccc2)CC1c1ccccc1 (stereo not given) — within 1.5-fold, 207 µg/mL (≈ 646 µM)
- O=C(/C=C/c1ccccc1)c1ccccc1 [CHALCONE] — 80-fold lower, 2.49 µg/mL (≈ 12 µM)
- CCOC(=O)C1C(=O)C=C(c2ccccc2)CC1c1ccc(C)cc1 (stereo not given) — within 1.5-fold, 233 µg/mL (≈ 697 µM)

Test system: Pseudomonas aeruginosa
Assay: Antibacterial activity against Pseudomonas aeruginosa MTCC 2581 assessed as growth inhibition at 100 ug/disk after 24 hr by disk diffusion method
Assay type: functional
Conditions: MTCC 2581, 24 h, read-out: DIZ
How it was run: as §1

Point of comparison: `CCOC(=O)C1C(=O)C=C(c2ccccc2)CC1c1ccc(OC)c(OC)c1` (stereo not given), zone of inhibition at 100 µg/disc 5 mm. Against it:
- CCOC(=O)C1C(=O)C=C(c2ccc(F)cc2)CC1c1cccc([N+](=O)[O-])c1 (stereo not given) — lower, 0 mm
- CCOC(=O)C1C(=O)C=C(c2ccccc2)CC1c1ccccc1 (stereo not given) — lower, 0 mm
- O=C(/C=C/c1ccccc1)c1ccccc1 [CHALCONE] — higher, 10 mm
- CCOC(=O)C1C(=O)C=C(c2ccccc2)CC1c1ccc(C)cc1 (stereo not given) — lower, 0 mm

Test system: Radical scavenging activity
Assay: Antioxidant activity assessed as DPPH free radical scavenging activity after 20 min by UV-Vis spectrophotometric analysis
Assay type: functional
Design: concentration or dose not given beside the values
Conditions: not given
How it was run: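 DPPH radical scavenging: samples were held at room temperature for 20 min in the dark, and absorbance was read at 517 nm. The control contained DMSO without compound, and methanol was used for baseline correction. Scavenging percentage was calculated from the absorbances.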

Point of comparison: `CCOC(=O)C1C(=O)C=C(c2ccccc2)CC1c1ccc(C)cc1` (stereo not given), Activity 4.17%. Against it:
- CCOC(=O)C1C(=O)C=C(c2ccccc2)CC1c1ccc(OC)c(OC)c1 (stereo not given) — higher, 4.23%
- CCOC(=O)C1C(=O)C=C(c2ccc(F)cc2)CC1c1cccc([N+](=O)[O-])c1 (stereo not given) — higher, 4.23%
- CCOC(=O)C1C(=O)C=C(c2ccccc2)CC1c1ccccc1 (stereo not given) — lower, 3.33%
- O=C(/C=C/c1ccccc1)c1ccccc1 [CHALCONE] — higher, 9.11%

Test system: Klebsiella pneumoniae
Assay: Antibacterial activity against Klebsiella pneumoniae MTCC 7028 assessed as growth inhibition at 100 ug/disk after 24 hr by disk diffusion method
Assay type: functional
Conditions: MTCC 7028, 24 h, read-out: DIZ
How it was run: as §1

Point of comparison: `CCOC(=O)C1C(=O)C=C(c2ccccc2)CC1c1ccc(C)cc1` (stereo not given), zone of inhibition at 100 µg/disc 5 mm. Against it:
- CCOC(=O)C1C(=O)C=C(c2ccccc2)CC1c1ccc(OC)c(OC)c1 (stereo not given) — lower, 0 mm
- CCOC(=O)C1C(=O)C=C(c2ccc(F)cc2)CC1c1cccc([N+](=O)[O-])c1 (stereo not given) — lower, 0 mm
- CCOC(=O)C1C(=O)C=C(c2ccccc2)CC1c1ccccc1 (stereo not given) — higher, 10 mm
- O=C(/C=C/c1ccccc1)c1ccccc1 [CHALCONE] — lower, 0 mm

Test system: Xanthomonas oryzae
Assay: Antibacterial activity against Xanthomonas oryzae ITCC B-47 assessed as as growth inhibition at 100 ug/disk after 24 hr by disk diffusion method
Assay type: functional
Conditions: ITCC B-47, 24 h, read-out: DIZ

Point of comparison: `O=C(/C=C/c1ccccc1)c1ccccc1` [CHALCONE], zone of inhibition at 100 µg/disc 0 mm. Against it:
- CCOC(=O)C1C(=O)C=C(c2ccccc2)CC1c1ccc(OC)c(OC)c1 (stereo not given) — the same, 0 mm
- CCOC(=O)C1C(=O)C=C(c2ccc(F)cc2)CC1c1cccc([N+](=O)[O-])c1 (stereo not given) — the same, 0 mm
- CCOC(=O)C1C(=O)C=C(c2ccccc2)CC1c1ccccc1 (stereo not given) — the same, 0 mm
- CCOC(=O)C1C(=O)C=C(c2ccccc2)CC1c1ccc(C)cc1 (stereo not given) — the same, 0 mm
